Laboratory results: publication PMC2928052 (Journal of medicinal chemistry, 2010)
Entries after “also recorded” stand apart in the source; their conditions may differ.

What was measured:
[1] = system: biotinylated HIV-1 FSS RNA; test: SPR binding kinetics, RNA immobilized on streptavidin-coated CM5 chip; details: 1X PBS, 5 mM MgCl2, 0.005 % Tween-20, 1:1 global fit to six sensorgrams
[2] = target: DNA homolog of the HIV-1 FSS (entry 9); test: Fluorescence titration, Table 1 entry 9; type: binding
Procedure, shortened: (§1)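 5′-Cy3-labelled oligonucleotide (400 or 500 nM) in 1X PBS pH 7.2 was heated to 65 °C for 4 min, MgCl2 was added, and the sample was cooled slowly to RT. Test compound was titrated in (100 nM–10 μM), with ≥10 min equilibration per addition. Excitation was 550 nm and emission was read at 564.1 nm. Dilution-corrected ΔFU was fit to a 1-site ligand-depletion model, with ≥2 titrations.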

[3] = system: HIV-1 FSS with multiple mutations in the loop region (entry 8); test: Fluorescence titration, Table 1 entry 8; type: binding; details: entry 8, multiple mutations in the loop region
[4] = target: unrelated RNA hairpin (entry 10); details: Table 1 entry 10; compound immobilized on chip; previously reported; cited from earlier work
[5] = system: HIV-1 FSS with single mutation in the loop region (entry 7); test: Fluorescence titration, Table 1 entry 7; type: binding; details: entry 7, single mutation in the loop region
[6] = target: unrelated RNA hairpin (entry 10); test: Fluorescence titration, Table 1 entry 10; type: binding
Procedure, shortened: as §1

[7] = target: unrelated RNA hairpin (entry 11); test: Fluorescence titration, Table 1 entry 11; type: binding
Procedure, shortened: as §1

[8] = target: HIV-1 FSS RNA (upper stem-loop of the HIV-1 frameshift-stimulating RNA); test: Fluorescence titration of compound into 5′-Cy3-labeled RNA; type: binding, HIV-1 (group M subtype D); details: Table 2, average ± standard deviation of 3 replicate titrations

Compound | Association rate (kon) [1] | Dissociation rate (koff) [1] | Binding constant (KD), Solution [2] | reduction in the binding relative to HIV-1 FSS [3] | Binding constant (KD), SPR [4] | reduction in the binding relative to HIV-1 FSS [5] | Binding constant (KD), Solution [6] | Binding constant (KD), Solution [7] | KD [8]
NC[C@@H]1O[C@H](O[C@H]2[C@@H](O)[C@H](O[C@@H]3[C@@H](O)[C@H](N)C[C@H](N)[C@H]3O[C@H]3O[C@H](CN)[C@@H](O)[C@H](O)[C@H]3N)O[C@@H]2CO)[C@H](N)[C@@H](O)[C@@H]1O [Neomycin, neomycin, reference compound] | too rapid to determine accurately | too rapid to determine accurately | – | – | – | – | – | – | –
(Cys-Pro-Phe)2 (disulfide) [Compound 1] | 1790 M⁻¹ s⁻¹ | 0.0141 s⁻¹ | No saturable binding | 4 fold | No binding | 2 fold | No saturable binding | No saturable binding | –
(Cys-Pro-Phe)2 (disulfide) [Compound 5] | – | – | – | – | – | – | – | – | completely ablated binding; also recorded: No Binding
